Source: PubChem
The list is not random: actives were taken first. Their share in the collection is about 2.2%.
STEP block: STEP phosphatase inhibitors, primary screen, biochemical, fluorescence intensity, uHTS; Tyrosine-protein phosphatase non-receptor type 5 (Homo sapiens), P54829; recombinant STEP, OMFP fluorogenic substrate; inhibition, % at 20 µM; 0.25% of 360,000 active; AID 588621, 2011;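 active means inhibition at 20 µM, scaled per plate between control wells, above about 37%, limit read from the data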;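 further: 0% = DMSO with enzyme and substrate and 100% = substrate only without enzyme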
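System: isolated STEP enzyme; schedule: 20 min enzyme reaction at room temperature, protected from light; medium: Bis-Tris buffer pH 6.0, 2.5 mM DTT, 0.005% Tween 20; signal: fluorescence, 480/540 nm; dosing: single compound dose of 20 µM, 1% DMSO final; also added: OMFP substrate, 25 µM final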
GRK2 inh: compounds blocking aptamer binding on GRK2 – biochemical, human GRK2, bead flow cytometry, HTS, primary screen. AID 488847, 2010. Beta-adrenergic receptor kinase 1 (Homo sapiens), P25098. inhibition of aptamer binding, % at 10 µM. 0.59% of 330,000 active. FAM-aptamer displacement from GRK2;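 active means inhibition of aptamer binding above 40%, roughly 3 SD of noise, on plates passing a quality check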;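 further: median bead fluorescence of bound FAM aptamer so fluorescent compounds give negative values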
SUMO1 PPI mod: modulators of SUMO1 protein-protein interactions, primary screen, biochemical, uHTS | Small ubiquitin-related modifier 1 (Homo sapiens), P63165 | SUMO1 binding to a labelled peptide, TR-FRET, 1 h | inhibition, % at 20 µM | 0.33% of 360,000 active; in the data active means inhibition above about 37%
Target sequence (P63165 whole entry, looked up): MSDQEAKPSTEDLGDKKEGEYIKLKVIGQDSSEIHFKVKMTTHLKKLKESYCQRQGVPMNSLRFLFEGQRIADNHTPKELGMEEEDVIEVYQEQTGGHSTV
DNMT1 inh: human DNMT1 methyltransferase inhibitors, primary screen, biochemical, molecular beacon, fluorescence, HinP1I cleavage, uHTS | DNA (cytosine-5)-methyltransferase 1 (Homo sapiens), P26358 | inhibition (reported as % activation of signal), % at 10 µM | 0.83% of 360,000 active | AID 588458, 2011; in the data active means inhibition above about 50%
LMPTP block: LMPTP phosphatase inhibitors, primary screen, biochemical, fluorescence intensity, uHTS; Low molecular weight phosphotyrosine protein phosphatase (Homo sapiens), P24666; recombinant LMPTP-A, OMFP fluorogenic substrate; inhibition, % at 20 µM; 0.22% of 360,000 active; AID 651560, 2012;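 active means compounds that cut the enzyme signal by at least half of the control window in the single-dose screen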;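 further: plate controls were DMSO wells with enzyme plus substrate for no effect and substrate without enzyme for full effect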
Target sequence (P24666 whole entry, looked up): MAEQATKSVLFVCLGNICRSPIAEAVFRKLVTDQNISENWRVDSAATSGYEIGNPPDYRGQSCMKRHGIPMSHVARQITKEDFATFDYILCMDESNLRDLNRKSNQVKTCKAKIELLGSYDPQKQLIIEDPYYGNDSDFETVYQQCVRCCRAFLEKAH
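Test system: LMPTP-A, protein tyrosine phosphatase of low molecular weight; Input: 0.625 nM enzyme; Incubation: 50 min dark incubation at room temperature; Signal: endpoint fluorescence intensity from OMFP dephosphorylation; Read-out basis: % inhibition versus control wells.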
Scp1 inh: Scp-1 phosphatase inhibitors, primary screen, biochemical, colorimetric, uHTS | Carboxy-terminal domain RNA polymerase II polypeptide A small phosphatase 1 (Homo … | Recombinant Scp1, phosphopeptide, malachite green phosphate absorbance | inhibition, % at 20 µM | 0.88% of 340,000 active;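 active means inhibition above about 50% at 20 µM, limit read from the data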;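 further: plate controls were DMSO wells with enzyme for no effect and wells lacking enzyme for full effect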
Target sequence (Q9GZU7 76-261 limits assumed): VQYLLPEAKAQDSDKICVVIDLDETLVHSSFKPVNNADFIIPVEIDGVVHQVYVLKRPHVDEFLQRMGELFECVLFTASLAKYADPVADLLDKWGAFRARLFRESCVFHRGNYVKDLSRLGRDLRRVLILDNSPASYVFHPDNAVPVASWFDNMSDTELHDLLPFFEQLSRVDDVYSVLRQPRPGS
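Test system – truncated SCP-1 phosphatase (76-261aa) · Reagent – Phosphorylated 17-residue peptide substrate · Incubation – 45 min room-temperature reaction, 5 min colour, 30 min stabiliser · Detection – colorimetric phosphate reagent with accelerator and stabiliser, absorbance at 630 nm · Measure – % inhibition at 20 µM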
GRK2 inh confirm: GRK2 aptamer-displacing inhibitors, retest, confirmation, biochemical, cherry pick 1, bead flow cytometry | bead-bound GRK2, FAM-aptamer displacement | shares compounds with GRK2 inh | aptamer displacement, % at 10 µM | 4% of 2,000 active;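 active means aptamer displacement above 40%, near three times the noise of non-fluorescent compounds, on plates passing quality checks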;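 further: negative values mostly reflect intrinsic compound fluorescence rather than true enhancement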
Aptamer quench SP: quenches fluorescent RNA aptamer, GRK2 hit artifact; shares compounds with GRK2 inh; Carboxyfluorescein RNA aptamer on beads, flow cytometry quenching; active compounds read low; fluorescence response (% of DMSO), % at 10 µM; 2,000 tested, under 10 active; AID 504580;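 active means compounds that quench the bead-bound fluorescent RNA probe, cutting fluorescence to under half of the solvent control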;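 further: counterscreen run without GRK2 so only probe quenching by compound is measured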
Scp1 confirm: Scp-1 phosphatase inhibitors, retest, confirmation, biochemical, colorimetric, single concentration; shares compounds with Scp1 inh; recombinant SCP-1 catalytic domain, phosphate release, malachite green absorbance; inhibition, % at 20 µM; 61% of 2,500 active;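 further: plate controls were DMSO with enzyme for no effect and buffer wells lacking enzyme for full effect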
Scp-1 MG ctr: colorimetric readout interference by compounds, confirmation, artefact control for Scp-1 inhibitor project, biochemical, single concentration | shares compounds with Scp1 inh | Colorimetric interference counterscreen, malachite green absorbance 630 nm | apparent inhibition (interference), % at 20 µM | 2,500 tested, under 10 active | AID 540313, 2011;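 further: compounds added after enzyme reaction finished so only phosphate colour detection is probed; plate controls were DMSO wells with completed Scp-1 reaction for no effect and substrate wells lacking enzyme for full effect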
Scp1 DSF: Scp-1 binding by thermal shift, confirmation, orthogonal assay for Scp-1 inhibitor project, biophysical, differential scanning fluorimetry. shares compounds with Scp1 inh. Recombinant SCP1, Sypro Orange thermal shift Tm. thermal shift relative to vanadate control, % at 40 µM. 25% of 1,500 active;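 active means substances whose mean melting-temperature shift, as a percentage of the reference inhibitor's shift, reaches about 5.3%, limit read from the data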;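 further: 0% = Tm of DMSO wells and 100% = Tm with sodium orthovanadate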
Beacon interf DR: spectral interference with molecular beacon fluorescence, dose response, artefact control for DNMT1 inhibitor project, biochemical, fluorescent molecular beacon; spectral interference counter-screen; 200 tested, under 10 active; IC50, µM; shares compounds with DNMT1 inh; AID 602382, 2012; call rule not given here
DNMT1 confirm: DNMT1 methyltransferase inhibitor retest, confirmation, biochemical, molecular beacon, fluorescence, single concentration. shares compounds with DNMT1 inh. DNMT1 molecular beacon HinP1I cleavage. inhibition, % at 10 µM. 8% of 2,300 active;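 active means average inhibition of at least 30% in the single-concentration confirmation test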
Beacon interf: counter-screen for DNMT1 inhibitors: spectral interference. shares compounds with DNMT1 inh. DNMT1 molecular beacon spectral interference counterscreen, fluorescence 485/520. activation (fluorescence interference), % at 10 µM. 1% of 2,300 active;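 active means activation of at least 30% at 10 µM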;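 further: DNMT1 catalytic domain with a HinP1I cleavage step and a FAM/dabcyl DNA beacon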
* hit, by the source's call; . = not tested or not shown.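 How the source made its calls, unless noted: active means inhibition of at least 30% at 20 µM; inactive means the rest.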

SMILES | STEP block | GRK2 inh | SUMO1 PPI mod | DNMT1 inh | LMPTP block | Scp1 inh | GRK2 inh confirm | Aptamer quench SP | Scp1 confirm | Scp-1 MG ctr | Scp1 DSF | DNMT1 confirm | Beacon interf | others
O=C1CC(=O)NC(SCC(=O)Nc2ccccc2[N+](=O)[O-])=N1 | 21 | 43* | 12 | 64* | 7 | 77* | . | 107 | 67* | -12 | 13* | 33* | 3 | Beacon interf DR=>99
C=CCOc1ccc(C(c2c(C(=O)O)[nH]c3ccccc23)c2c(C(=O)O)[nH]c3ccccc23)cc1 | -4 | 79* | 15 | 86* | 2 | -19 | 1 | 117 | . | . | . | 14 | -1
CCCCNC(=S)N(CCCO)Cc1cc2cc3c(cc2[nH]c1=O)OCO3 | 3 | . | 2 | 4 | -1 | . | . | . | . | . | . | . | .
CCc1sc(C(=O)Nc2nccs2)cc1C | 0 | 30 | -5 | -3 | 0 | -10 | 0 | 97 | . | . | . | . | .
O=C(NCCc1cccs1)Nc1ccc2nc([C@@H]3O[C@H](CO)[C@@H](O)[C@H]3O)[nH]c2c1 | -2 | . | -12 | 0 | -1 | . | . | . | . | . | . | . | .
COc1ccc(S(=O)(=O)N2CCN(C(=O)c3cc4c(s3)CCC4)CC2)cc1 | 36 | 82* | 32 | 100* | 57* | 84* | 25 | 109 | 68* | -17 | 5 | 40* | 0 | Beacon interf DR=>99
CC(=O)OCC1=C(C(=O)O)N2C(=O)C(NC(=O)Cn3nc(C(F)F)c(Cl)c3C)C2SC1 (stereo unspecified) | 5 | 2 | 17 | 19 | 0 | 38 | 3 | 101 | . | . | . | . | .
CCOC(=O)Nc1ccc2c(c1)nc(CN1CCCCC1)n2C | -2 | 3 | 1 | -2 | 0 | . | . | . | . | . | . | . | .
